Source: ChEMBL document CHEMBL4190402, “Development of a Novel Human Parathyroid Hormone Receptor 1 (hPTHR1) Agonist (CH5447240), a Potent and Orally Available Small Molecule for Treatment of Hypoparathyroidism” (J Med Chem, 2018)
In brackets after ≈: the same amount, converted by molar mass. Activity calls are given as the source filed them. The rule behind the calls is not given here.

Experiments:
[1] = target: T1, Parathyroid hormone/parathyroid hormone-related peptide receptor (Homo sapiens, UniProt Q03431); experiment: Displacement of 125I-PTH (1 to 15 residues) from human PTHR1 expressed in African green monkey COS7 cell membranes at 300 uM after 90 mins by gamma counting analysis
T1 sequence (Q03431 whole entry): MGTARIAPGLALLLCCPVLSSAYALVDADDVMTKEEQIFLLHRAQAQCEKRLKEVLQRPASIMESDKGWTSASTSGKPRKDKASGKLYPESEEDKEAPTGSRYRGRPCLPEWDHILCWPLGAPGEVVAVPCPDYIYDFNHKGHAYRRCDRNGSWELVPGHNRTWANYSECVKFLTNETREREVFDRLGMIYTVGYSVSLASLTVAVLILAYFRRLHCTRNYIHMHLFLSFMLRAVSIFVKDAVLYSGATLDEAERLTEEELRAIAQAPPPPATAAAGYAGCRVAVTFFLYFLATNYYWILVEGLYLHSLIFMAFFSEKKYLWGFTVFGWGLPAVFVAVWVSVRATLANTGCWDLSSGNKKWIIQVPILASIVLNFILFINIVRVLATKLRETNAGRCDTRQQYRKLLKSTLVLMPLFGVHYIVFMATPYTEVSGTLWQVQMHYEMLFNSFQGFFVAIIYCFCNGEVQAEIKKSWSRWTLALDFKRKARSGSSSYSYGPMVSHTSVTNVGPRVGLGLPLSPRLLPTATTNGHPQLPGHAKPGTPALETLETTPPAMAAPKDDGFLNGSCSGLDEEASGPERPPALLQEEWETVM

[2] = target: T2, Parathyroid hormone/parathyroid hormone-related peptide receptor (Homo sapiens) (UniProt Q03431); experiment: (§1) Agonist activity at human PTHR1 expressed in HKRKB7 cells assessed as accumulation of intracellular cAMP after 20 mins by enzyme immunoassay; format: functional, cell-based
T2 sequence (whole entry): T1 sequence (Q03431 whole entry)
Method in brief: (§2)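 HKRK-B7 cells (LLC-PK1 stably expressing hPTHR1), 1.0 x 10^3 per well, seeded overnight, then exposed to serially diluted compound in McCoy's 5A with 2 mg/ml BSA, 1 mmol/l IBMX and 2 mmol/l HEPES for 20 min at 37°C. Cells washed, frozen, lysed in 50 mmol/l HCl, cAMP read by EIA.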

[3] = target: T1, Parathyroid hormone/parathyroid hormone-related peptide receptor; experiment: as §1; format: functional, cell-based; method in brief: as §2
[4] = target: T2, Parathyroid hormone/parathyroid hormone-related peptide receptor (Homo sapiens); experiment: Displacement of 125I-PTH (1 to 15 residues) from human PTHR1 expressed in African green monkey COS7 cell membranes after 90 mins by gamma counting analysis
Method in brief: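 Competition binding on membranes from COS-7 cells expressing human PTHR1. Incubated 90 min at room temperature, vacuum-filtered and washed, filter radioactivity gamma-counted. Nonspecific binding defined with excess (1x10^4 M as printed) unlabeled PTH(1-34).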

[5] = Solubility of the compound in FaSSIF at 1 mM by HPLC-UV analysis; format: physicochemical; settings: FaSSIF
Method in brief: (§3)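 A 1 mM DMSO stock (50 µL) was freeze-dried, then the residue taken up in 50 mM PBS pH 6.5 or FaSSIF pH 6.5. Sonicated 10 min, shaken 2 h, centrifuged, filtered. Filtrate concentration determined by HPLC-UV against each compound's calibration curve.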

[6] = Solubility of the compound in PBS at pH 6.5 at 1 mM by HPLC-UV analysis; format: physicochemical; settings: PBS, pH 6.5; method in brief: as §3
[7] = Intrinsic clearance in human liver microsomes assessed per mg protein at 1 uM after 30 mins in presence of NADPH by LC-MS/MS analysis; format: ADME, microsome; settings: read-out: CLH
[8] = Intrinsic clearance in human liver microsomes assessed per mg protein at 1 uM after 30 mins in absence of NADPH by LC-MS/MS analysis; format: ADME, microsome; settings: microsomes, 0.5 h, 1 µM
[9] = Half life in Crl:CD/SD IGS, CRJ rat at 3 mg/kg, iv by LC-MS/MS analysis; format: ADME, organism-based; settings: in vivo
Method in brief: (§4)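 Female 5-week-old rats, two per dose group, given 3 mg/kg orally or intravenously. Oral blood samples at 15 and 30 min, 1, 2, 4 and 6 h; intravenous sample at 3 min. Plasma drug measured by LC-MS/MS (detection limit 0.3 ng/ml). Parameters derived by noncompartmental analysis; mean of n=2.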

[10] = Half life in Crl:CD/SD IGS, CRJ rat at 3 mg/kg, po by LC-MS/MS analysis; format: ADME, organism-based; settings: in vivo; method in brief: as §4
[11] = Tmax in Crl:CD/SD IGS, CRJ rat at 3 mg/kg, po by LC-MS/MS analysis; format: ADME, organism-based; settings: in vivo; method in brief: as §4
[12] = Cmax in Crl:CD/SD IGS, CRJ rat at 3 mg/kg, po by LC-MS/MS analysis; format: ADME, organism-based; set-up: dose 3 mg/kg, route oral; settings: in vivo; method in brief: as §4
[13] = AUC (infinity) in Crl:CD/SD IGS, CRJ rat at 3 mg/kg, iv by LC-MS/MS analysis; format: ADME, organism-based; set-up: dose 3 mg/kg, route intravenous, time infinity; settings: in vivo; method in brief: as §4
[14] = AUC (infinity) in Crl:CD/SD IGS, CRJ rat at 3 mg/kg, po by LC-MS/MS analysis; format: ADME, organism-based; set-up: dose 3 mg/kg, time infinity, route oral; settings: in vivo; method in brief: as §4
[15] = Clearance in Crl:CD/SD IGS, CRJ rat at 3 mg/kg, iv by LC-MS/MS analysis; format: ADME, organism-based; settings: in vivo; method in brief: as §4
[16] = Clearance in Crl:CD/SD IGS, CRJ rat at 3 mg/kg, po by LC-MS/MS analysis; format: ADME, organism-based; settings: in vivo; method in brief: as §4
[17] = Volume of distribution at steady state in Crl:CD/SD IGS, CRJ rat at 3 mg/kg, iv by LC-MS/MS analysis; format: ADME, organism-based; settings: in vivo, read-out: Vdss; method in brief: as §4
[18] = Oral bioavailability in Crl:CD/SD IGS, CRJ rat at 3 mg/kg by LC-MS/MS analysis; format: ADME, organism-based; settings: in vivo; method in brief: as §4
hERG (KCNH2) = hERG (KCNH2) (Homo sapiens, UniProt Q12809); experiment: Inhibition of human ERG at a holding potential of -80 mV at 10 uM by automated patch clamp electrophysiology method
Sequence of hERG (KCNH2) (Q12809 whole entry, the tested form may be a part): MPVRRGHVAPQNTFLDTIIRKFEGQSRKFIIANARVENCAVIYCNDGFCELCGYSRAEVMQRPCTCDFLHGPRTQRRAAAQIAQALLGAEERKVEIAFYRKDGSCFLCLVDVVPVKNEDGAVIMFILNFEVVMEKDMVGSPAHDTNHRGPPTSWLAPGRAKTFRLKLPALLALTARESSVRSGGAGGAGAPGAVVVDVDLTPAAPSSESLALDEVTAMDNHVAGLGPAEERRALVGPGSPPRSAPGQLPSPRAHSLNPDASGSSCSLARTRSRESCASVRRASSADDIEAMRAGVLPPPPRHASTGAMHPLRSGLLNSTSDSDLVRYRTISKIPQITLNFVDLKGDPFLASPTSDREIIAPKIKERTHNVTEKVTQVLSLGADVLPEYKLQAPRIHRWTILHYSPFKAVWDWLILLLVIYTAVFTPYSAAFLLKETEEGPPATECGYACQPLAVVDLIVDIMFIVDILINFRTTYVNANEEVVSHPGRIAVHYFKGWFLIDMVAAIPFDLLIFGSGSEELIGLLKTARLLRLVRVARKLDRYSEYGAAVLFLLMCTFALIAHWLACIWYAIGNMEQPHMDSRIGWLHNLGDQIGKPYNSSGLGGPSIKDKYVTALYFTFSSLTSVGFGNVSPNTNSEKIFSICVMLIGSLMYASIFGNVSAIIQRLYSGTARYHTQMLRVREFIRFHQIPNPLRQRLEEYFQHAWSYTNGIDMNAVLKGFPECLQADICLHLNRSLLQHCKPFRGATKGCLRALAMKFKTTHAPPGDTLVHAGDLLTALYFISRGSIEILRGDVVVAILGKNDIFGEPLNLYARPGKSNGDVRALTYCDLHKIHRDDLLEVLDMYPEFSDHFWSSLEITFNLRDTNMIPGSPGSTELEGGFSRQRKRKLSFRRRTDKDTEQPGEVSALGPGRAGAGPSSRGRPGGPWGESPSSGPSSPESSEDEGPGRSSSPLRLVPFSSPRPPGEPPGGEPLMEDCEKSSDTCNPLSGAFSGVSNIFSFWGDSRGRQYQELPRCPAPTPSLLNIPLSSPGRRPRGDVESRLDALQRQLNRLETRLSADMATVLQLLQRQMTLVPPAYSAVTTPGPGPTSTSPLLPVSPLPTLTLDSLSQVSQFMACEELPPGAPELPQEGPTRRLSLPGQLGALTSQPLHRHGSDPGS

[19] = target: T2, Parathyroid hormone/parathyroid hormone-related peptide receptor (Homo sapiens); experiment: Ratio of IC50 for displacement of 125I-PTH (1 to 15 residues) from human PTHR1 expressed in African green monkey COS7 cell membranes to EC50 for agonist activity at human PTHR1 expressed in HKRKB7 cells assessed as accumulation of intracellular cAMP; format: functional
LLC-PK1 = experiment: Induction of cAMP production in porcine LLC-PK1 cells after 20 mins by enzyme immunoassay; format: functional, cell-based; settings: Sus scrofa
Method in brief: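 Counter-screen on parent LLC-PK1 cells lacking hPTHR1. Conditions match the HKRK-B7 assay: 20 min at 37°C in IBMX-containing assay medium, then cAMP read by EIA.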

Rattus norvegicus [20] = experiment: In vivo agonist activity at PTHR1 in po dosed Crl:CD(SD) rat TPTX model assessed as increase in serum calcium levels administered as single dose measured after 24 hrs by o-cresolphthalein complexone method; format: functional, organism-based
Method in brief: (§5)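 Female 6-week-old Crl:CD(SD) rats after surgical TPTX; those with serum Ca <8.0 mg/dl at day 5 were used, and dosing began day 6. Single oral dose of 6, 19 or 60 mg/kg, or vehicle (10% DMSO/10% Kolliphor EL in 10% HPCD/0.752% glycine buffer), n=5 per group. Jugular blood taken under isoflurane before dosing and at 0.5, 1, 2, 4, 6, 10 and 24 h. Serum Ca measured by o-CPC, Pi by xanthine oxidase.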

Rattus norvegicus [21] = experiment: In vivo agonist activity at PTHR1 in po dosed Crl:CD(SD) rat TPTX model assessed as decrease in serum phosphorus levels administered as single dose measured after 24 hrs by xanthine oxidase method; format: functional, organism-based; method in brief: as §5
Rattus norvegicus [22] = experiment: Tmax in Sprague-Dawley rat at 5 ug/kg, sc; format: ADME, organism-based; settings: in vivo, 0.005 mg/kg
[23] = Half life in Sprague-Dawley rat at 5 ug/kg, sc; format: ADME, organism-based; settings: in vivo, 0.005 mg/kg

Cc1cc(N(C)C(N)=O)cc(C)c1CCS(=O)(=O)N1CCC2(CC1)N=C([C@H]1CC[C@H](C)CC1)NC2=O showed an IC50 [1] of 93.7 µM, an EC20 [2] of 3 µM and an EC50 [3] of 12 µM. The inhibition [4] was 75%, the solubility at 1000 µM [5] was 250 µg/mL (≈ 483 µM) and the solubility at 1000 µM [6] was 99 µg/mL (≈ 191 µM). For the same molecule, the microsomal CLint at 1 µM [7] was 45 µL/min/mg, the CLint [8] was 0.14 µL/min/mg and the half-life [9] was 1.1 h. The half-life [10] was 1 h, the Tmax [11] was 1 h and the Cmax [12] was 1360 ng/mL. It also gave an AUC(0-inf) [13] of 4820 ng·h/mL, an AUC(0-inf) [14] of 2650 ng·h/mL and a clearance [15] of 10.4 mL/min/kg. It also gave a CL/F [16] of 19 mL/min/kg, a Vd [17] of 0.395 L/kg and a bioavailability [18] of 55%. For the same molecule, the inhibition at 10 µM (hERG (KCNH2)) was 10%, the Ratio IC50/EC50 [19] was 8 and the Activity (LLC-PK1) was “inactive”. For the same molecule, the Activity (Rattus norvegicus [20]) was “Dose-dependent effect” and the Activity (Rattus norvegicus [21]) was “Dose-dependent effect”.

Molecule CC[C@H](C)[C@H](NC(=O)[C@H](CCC(=O)O)NC(=O)[C@H](CO)NC(=O)[C@@H](NC(=O)[C@@H](N)CO)C(C)C)C(=O)N[C@@H](CCC(N)=O)C(=O)N[C@@H](CC(C)C)C(=O)N[C@@H](CCSC)C(=O)N[C@@H](Cc1cnc[nH]1)C(=O)N[C@@H](CC(N)=O)C(=O)N[C@@H](CC(C)C)C(=O)NCC(=O)N[C@@H](CCCCN)C(=O)N[C@@H](Cc1cnc[nH]1)C(=O)N[C@@H](CC(C)C)C(=O)N[C@@H](CC(N)=O)C(=O)N[C@@H](CO)C(=O)N[C@@H](CCSC)C(=O)N[C@@H](CCC(=O)O)C(=O)N[C@@H](CCCN=C(N)N)C(=O)N[C@H](C(=O)N[C@@H](CCC(=O)O)C(=O)N[C@@H](Cc1c[nH]c2ccccc12)C(=O)N[C@@H](CC(C)C)C(=O)N[C@@H](CCCN=C(N)N)C(=O)N[C@@H](CCCCN)C(=O)N[C@@H](CCCCN)C(=O)N[C@@H](CC(C)C)C(=O)N[C@@H](CCC(N)=O)C(=O)N[C@@H](CC(=O)O)C(=O)N[C@H](C(=O)N[C@@H](Cc1cnc[nH]1)C(=O)N[C@@H](CC(N)=O)C(=O)N[C@@H](Cc1ccccc1)C(=O)O)C(C)C)C(C)C [TERIPARATIDE] has a Tmax (Rattus norvegicus [22]) of 0.25 h and a half-life [23] of 0.5 h.
